Assays:
[1] = test system: cysteine peptide Ac-RFAACAA-COOH; test: Cysteine peptide depletion, RapidFire-MS/MS DPRA; format: biochemical; details: for Detection as sensitizer in the cysteine peptide depletion assay: threshold defined by OECD test guideline 442C
[2] = test system: alanine peptide Ac-RFAAAAA-COOH; test: Alanine peptide; format: biochemical
Procedure, shortened: (§1)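 Lysine peptide (Ac-RFAAKAA-COOH) and alanine internal-standard peptide are mixed, each at 0.5 mM final, in acetate ammonia buffer pH 10.2. Test compound in DMSO […] is added in a 384-well plate and incubated 24 h at room temperature. The range is 12 μM–50 mM or 25 μM–100 mM. Samples are diluted to 0.05 μM, then analysed by C4 SPE with triple-quadrupole MRM. Peptide area is normalised to DMSO wells.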

[3] = test system: lysine peptide Ac-RFAAKAA-COOH; test: Lysine peptide depletion, HPLC-TOF-MS; format: biochemical
Procedure, shortened: (§2)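 Peptide mixtures are separated on a C18 column (2.1×150 mm, 1.7 μm) at 60 °C and 0.4 mL/min. Mobile phases are water and acetonitrile with 0.1% formic acid, run over a 22 min gradient. Detection is by positive-mode ESI-TOF MS over m/z 150–1700. Seven concentrations of test compound are tested. Integrated lysine or alanine peptide area is normalised to the DMSO control.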

[4] = test system: alanine peptide Ac-RFAAAAA-COOH; test: Alanine peptide signal, HPLC-TOF-MS; format: biochemical
Procedure, shortened: as §2

[5] = test system: cysteine peptide Ac-RFAACAA-COOH; test: Confirmation of chemical-cysteine peptide adduct by HPLC-TOF-MS; format: biochemical; details: HPLC-TOF-MS after 24 h incubation; Figure 6
Procedure, shortened: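 Cysteine peptide (Ac-RFAACAA-COOH) is mixed with alanine peptide and incubated with test compound for 24 h. The mixture is run by C18 LC (60 °C, 0.4 mL/min, 22 min water/acetonitrile 0.1% formic acid gradient) with positive-mode ESI-TOF MS over m/z 150–1700. Total ion chromatograms are recorded, and mass spectra of selected peaks are inspected for adduct or peptide dimer masses.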

[6] = test system: lysine peptide Ac-RFAAKAA-COOH; test: Lysine peptide depletion, RapidFire-MS/MS DPRA; format: biochemical
Procedure, shortened: as §1

[7] = test system: lysine peptide; details: cited from earlier work
[8] = Precipitation in lysine peptide buffer; format: physicochemical; details: 100 mM added into the lysine peptide buffer

Compound: C=C(C)C(=O)OCC(C)O (stereo not shown) [2-Propenoic acid, 2-methyl-, monoester with 1,2-propanedio]
- Detection as sensitizer in the cysteine peptide depletion assay [1]: not detected

Compound: O=C/C=C/c1ccccc1 [Cinnamic aldehyde]
- Decrease in alanine peptide signal (depletion), RapidFire-MS/MS ([2]; high concentrations (above 1 mM), area normalized to DMSO, Figure 5A): > 60%
- Lysine peptide signal, HPLC-TOF-MS ([3]; at 100 mM, Figure 5B): slight decrease
- Alanine peptide signal, HPLC-TOF-MS ([4]; 7-point concentration range, Figure 5A): no changes were observed
- Adduct formation with cysteine peptide [5]: formed adduct peak with cysteine peptide

Compound: CCCCCCCCCCCCOC(=O)c1cc(O)c(O)c(O)c1 [Dodecyl gallate]
- Detection as sensitizer in the cysteine peptide depletion assay [1]: not detected

Compound: C=CC(=O)OCC [Ethyl acrylate]
- Detection as sensitizer in the cysteine peptide depletion assay [1]: not detected
- Depletion of the lysine peptide at the highest tested concentrations [6]: more than 50%

Compound: C=C(C)C(=O)OCCOC(=O)C(=C)C [Ethylene glycol dimethacrylate]
- Adduct formation with cysteine peptide [5]: formed adduct peak with cysteine peptide

Compound: O=CCCCC=O [Glutaraldehyde]
- Depletion of the lysine peptide at the highest tested concentrations [6]: more than 50%
- Lysine peptide signal vs concentration, RapidFire-MS/MS ([6]; lysine peptide area only, Figure 5E): decreased in a concentration-dependent manner
- Alanine peptide signal vs concentration, RapidFire-MS/MS ([2]; Figure 5D): decreased in a concentration-dependent manner
- Lysine peptide signal vs concentration, HPLC-TOF-MS ([3]; Figure 5E): decreased in a concentration-dependent manner
- Alanine peptide signal vs concentration, HPLC-TOF-MS ([4]; Figure 5D): decreased in a concentration-dependent manner

Compound: Oc1ccc(O)cc1 [Hydroquinone]
- Depletion of the lysine peptide at the highest tested concentrations [6]: more than 50%
- Depletion of the lysine peptide ([7]; at 0.5 mM, ref Gerberick et al., 2004): 83.3%

Compound: C=CC(=O)OCCO [Hydroxyethyl acrylate]
- Depletion of the lysine peptide at the highest tested concentrations [6]: more than 50%

Compound: O=C(NCNC(=O)NC1C(=O)NC(=O)N1CO)NC1C(=O)NC(=O)N1CO (stereo not shown) [Imidazolidinyl urea]
- Detection as sensitizer in the cysteine peptide depletion assay [1]: not detected

Compound: CCCCCCCCCCCCCCCC(=O)Cl [Palmitoyl chloride]
- Detection as sensitizer in the cysteine peptide depletion assay [1]: not detected
- Precipitation on addition to lysine peptide buffer [8]: immediate precipitation
- Lysine peptide depletion (literature) ([7]; ref No, O.T., 2015): almost completely depleted lysine peptide

Compound: O=CCc1ccccc1 [Phenylacetaldehyde]
- Detection as sensitizer in the cysteine peptide depletion assay [1]: not detected

Compound: CCCOC(=O)c1cc(O)c(O)c(O)c1 [Propyl gallate]
- Depletion of the lysine peptide at the highest tested concentrations [6]: more than 50%

Compound: CCCCCC [n-Hexane]
- Efficacy (% peptide depletion), cysteine peptide ([1]; pH 7.5): Inactive
- IC50 (M), depletion of cysteine peptide ([1]; pH 7.5): Inactive

Reference: paper PMC9527016 (Toxicology letters, 2020)
